Measurements reported in ChEMBL document CHEMBL4261620, “Design, synthesis, and biological evaluation of 4-chloro-2H-thiochromenes featuring nitrogen-containing side chains as potent antifungal agents” (Bioorg Med Chem Lett, 2018).
Converted amounts (≈) assume the structure as drawn.

Each compound was assayed on Candida albicans (assay: Antifungal activity against Candida albicans cpcc 400616 after 2 to 7 days by broth microdilution method).
Type: functional
Summary of the method: (§1)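 Broth microdilution in 96-well plates per NCCLS. Compounds and fluconazole reference dissolved in DMSO, serially diluted in growth medium, then inoculum suspension added, final concentrations 128 to 0.25 µg/mL (twofold series). Incubated at 32°C. MIC read visually after 2-7 d.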
Fc1ccc2c(c1)C(Cl)=C(CN1CCCC1)CS2 was tested, and the MIC was 8 µg/mL (≈ 28.2 µM). Work on CC(C)N(CC1=C(Cl)c2cc(F)ccc2SC1)C(C)C yielded an MIC of 4 µg/mL (≈ 12.7 µM). For CN1CCN(CC2=C(Cl)c3cc(F)ccc3SC2)CC1, the MIC was 16 µg/mL (≈ 51.1 µM). Work on O=CC1=C(Cl)c2cc(F)ccc2SC1 yielded an MIC of 64 µg/mL (≈ 280 µM). Compound Fc1ccc2c(c1)C(Cl)=C(Cn1cncn1)CS2 has an MIC of 16 µg/mL (≈ 56.8 µM). With CCN(CC)CC1=C(Cl)c2cc(Cl)ccc2SC1 the MIC was 4 µg/mL (≈ 13.2 µM). CC(C)NCC1=C(Cl)c2cc(Br)ccc2SC1 gave an MIC of 8 µg/mL (≈ 24 µM). With ClC1=C(Cn2cncn2)CSc2ccc(Cl)cc21 the MIC was 16 µg/mL (≈ 53.7 µM).

What follows are compounds tested on Candida albicans (assay: Antifungal activity against fluconazole-sensitive Candida albicans ATCC SC5314 after 2 to 7 days by broth microdilution method).
Type: functional
Summary of the method: as §1
For Fc1ccc2c(c1)C(Cl)=C(CN1CCCC1)CS2, the MIC was 8 µg/mL (≈ 28.2 µM). CC(C)N(CC1=C(Cl)c2cc(F)ccc2SC1)C(C)C was tested, and the MIC was 4 µg/mL (≈ 12.7 µM). Work on CN1CCN(CC2=C(Cl)c3cc(F)ccc3SC2)CC1 yielded an MIC of 16 µg/mL (≈ 51.1 µM). Compound O=CC1=C(Cl)c2cc(F)ccc2SC1 has an MIC of 64 µg/mL (≈ 280 µM). In the case of Fc1ccc2c(c1)C(Cl)=C(Cn1cncn1)CS2, the MIC is reported as 4 µg/mL (≈ 14.2 µM). Compound CCN(CC)CC1=C(Cl)c2cc(Cl)ccc2SC1 has an MIC of 0.5 µg/mL (≈ 1.65 µM). Work on CC(C)NCC1=C(Cl)c2cc(Br)ccc2SC1 yielded an MIC of 4 µg/mL (≈ 12 µM). Work on ClC1=C(Cn2cncn2)CSc2ccc(Cl)cc21 yielded an MIC of 8 µg/mL (≈ 26.8 µM).

The compounds below were run on Candida albicans (assay: Antifungal activity against fluconazole-resistant Candida albicans 103 after 2 to 7 days by broth microdilution method).
Type: functional
Summary of the method: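 Broth microdilution per NCCLS. Compounds dissolved in DMSO, serially diluted in growth medium, then inoculum suspension added to give final concentrations of 128 to 0.25 µg/mL (twofold steps). Plates incubated at 32°C. MIC read by visual observation after 2-7 d. Fluconazole served as reference drug.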
With Fc1ccc2c(c1)C(Cl)=C(CN1CCCC1)CS2 the MIC was 64 µg/mL (≈ 226 µM). CC(C)N(CC1=C(Cl)c2cc(F)ccc2SC1)C(C)C was tested, and the MIC was 64 µg/mL (≈ 204 µM). CN1CCN(CC2=C(Cl)c3cc(F)ccc3SC2)CC1 showed an MIC of 16 µg/mL (≈ 51.1 µM). In the case of O=CC1=C(Cl)c2cc(F)ccc2SC1, the MIC is reported as 64 µg/mL (≈ 280 µM). For Fc1ccc2c(c1)C(Cl)=C(Cn1cncn1)CS2, the MIC was 32 µg/mL (≈ 114 µM). CCN(CC)CC1=C(Cl)c2cc(Cl)ccc2SC1 was tested, and the MIC was 8 µg/mL (≈ 26.5 µM). CC(C)NCC1=C(Cl)c2cc(Br)ccc2SC1 showed an MIC of 16 µg/mL (≈ 48.1 µM). In the case of ClC1=C(Cn2cncn2)CSc2ccc(Cl)cc21, the MIC is reported as 32 µg/mL (≈ 107 µM).

What follows are compounds tested on Cryptococcus neoformans (assay: Antifungal activity against Cryptococcus neoformans cgmcc 2.3161 after 2 to 7 days by broth microdilution method).
Type: functional
Summary of the method: as §1
For Fc1ccc2c(c1)C(Cl)=C(CN1CCCC1)CS2, the MIC was 4 µg/mL (≈ 14.1 µM). In the case of CC(C)N(CC1=C(Cl)c2cc(F)ccc2SC1)C(C)C, the MIC is reported as 4 µg/mL (≈ 12.7 µM). For CN1CCN(CC2=C(Cl)c3cc(F)ccc3SC2)CC1, the MIC was 1 µg/mL (≈ 3.2 µM). Work on O=CC1=C(Cl)c2cc(F)ccc2SC1 yielded an MIC of 32 µg/mL (≈ 140 µM). With Fc1ccc2c(c1)C(Cl)=C(Cn1cncn1)CS2 the MIC was 64 µg/mL (≈ 227 µM). CCN(CC)CC1=C(Cl)c2cc(Cl)ccc2SC1 showed an MIC of 1 µg/mL (≈ 3.31 µM). In the case of CC(C)NCC1=C(Cl)c2cc(Br)ccc2SC1, the MIC is reported as 4 µg/mL (≈ 12 µM). In the case of ClC1=C(Cn2cncn2)CSc2ccc(Cl)cc21, the MIC is reported as 4 µg/mL (≈ 13.4 µM).

What follows are compounds tested on Candida tropicalis (assay: Antifungal activity against Candida tropicalis cgmcc 2.3739 after 2 to 7 days by broth microdilution method).
Type: functional
Summary of the method: as §1
With Fc1ccc2c(c1)C(Cl)=C(CN1CCCC1)CS2 the MIC was 16 µg/mL (≈ 56.4 µM). With CC(C)N(CC1=C(Cl)c2cc(F)ccc2SC1)C(C)C the MIC was 2 µg/mL (≈ 6.37 µM). For CN1CCN(CC2=C(Cl)c3cc(F)ccc3SC2)CC1, the MIC was 32 µg/mL (≈ 102 µM). For O=CC1=C(Cl)c2cc(F)ccc2SC1, the MIC was 16 µg/mL (≈ 70 µM). In the case of Fc1ccc2c(c1)C(Cl)=C(Cn1cncn1)CS2, the MIC is reported as 8 µg/mL (≈ 28.4 µM). For CCN(CC)CC1=C(Cl)c2cc(Cl)ccc2SC1, the MIC was 2 µg/mL (≈ 6.62 µM). For CC(C)NCC1=C(Cl)c2cc(Br)ccc2SC1, the MIC was > 128 µg/mL. ClC1=C(Cn2cncn2)CSc2ccc(Cl)cc21 gave an MIC of 32 µg/mL (≈ 107 µM).

The compounds below were run on Aspergillus fumigatus (assay: Antifungal activity against Aspergillus fumigatus cgmcc 3.7795 after 2 to 7 days by broth microdilution method).
Type: functional
Summary of the method: as §1
For Fc1ccc2c(c1)C(Cl)=C(CN1CCCC1)CS2, the MIC was > 128 µg/mL. In the case of CC(C)N(CC1=C(Cl)c2cc(F)ccc2SC1)C(C)C, the MIC is reported as > 128 µg/mL. With CN1CCN(CC2=C(Cl)c3cc(F)ccc3SC2)CC1 the MIC was > 128 µg/mL. O=CC1=C(Cl)c2cc(F)ccc2SC1 was tested, and the MIC was > 128 µg/mL. With Fc1ccc2c(c1)C(Cl)=C(Cn1cncn1)CS2 the MIC was > 128 µg/mL. For CCN(CC)CC1=C(Cl)c2cc(Cl)ccc2SC1, the MIC was > 128 µg/mL. For CC(C)NCC1=C(Cl)c2cc(Br)ccc2SC1, the MIC was > 128 µg/mL. For ClC1=C(Cn2cncn2)CSc2ccc(Cl)cc21, the MIC was > 128 µg/mL.

These compounds were tested on A549 (assay: Cytotoxicity against human A549 cells by MTT assay).
Type: cell-based
COc1cccc2c1C(=O)c1c(O)c3c(c(O)c1C2=O)C[C@@](O)(C(=O)CO)C[C@@H]3O[C@H]1C[C@H](N)[C@H](O)[C@H](C)O1 was tested, and the IC50 was 1.77 µg/mL (≈ 3.26 µM). For CCN(CC)CC1=C(Cl)c2cc(Cl)ccc2SC1, the IC50 was > 100 µg/mL.

These compounds were tested on HepG2 (assay: Cytotoxicity against human HepG2 cells by MTT assay).
Type: cell-based
In the case of COc1cccc2c1C(=O)c1c(O)c3c(c(O)c1C2=O)C[C@@](O)(C(=O)CO)C[C@@H]3O[C@H]1C[C@H](N)[C@H](O)[C@H](C)O1, the IC50 is reported as 2.9 µg/mL (≈ 5.34 µM). With CCN(CC)CC1=C(Cl)c2cc(Cl)ccc2SC1 the IC50 was > 100 µg/mL.

The compounds below were run on HT-29 (assay: Cytotoxicity against human HT-29 cells by MTT assay).
Type: cell-based
COc1cccc2c1C(=O)c1c(O)c3c(c(O)c1C2=O)C[C@@](O)(C(=O)CO)C[C@@H]3O[C@H]1C[C@H](N)[C@H](O)[C@H](C)O1 gave an IC50 of 1.44 µg/mL (≈ 2.65 µM). For CCN(CC)CC1=C(Cl)c2cc(Cl)ccc2SC1, the IC50 was > 100 µg/mL.

What follows are compounds tested on H9c2 (assay: Cytotoxicity against rat H9c2 cells by MTT assay).
Type: cell-based
In the case of COc1cccc2c1C(=O)c1c(O)c3c(c(O)c1C2=O)C[C@@](O)(C(=O)CO)C[C@@H]3O[C@H]1C[C@H](N)[C@H](O)[C@H](C)O1, the IC50 is reported as 0.29 µg/mL (≈ 0.534 µM). For CCN(CC)CC1=C(Cl)c2cc(Cl)ccc2SC1, the IC50 was > 100 µg/mL.
